A word on the IC50: it is the concentration needed to halve the response being measured. Higher therefore signals weaker potency. In general, kcat/Km refers to the second-order rate constant that governs catalysis at low substrate concentration. What is called Km is the concentration of substrate that gives half-maximal velocity. As a reminder, the Vmax is the top rate of the reaction or transport when substrate is in excess.

Data set [1] concerns Trypanosoma brucei. The experiment in a line: Antiparasitic activity against Trypanosoma brucei BSF after 3 days by Alamar blue assay. It counts as functional, organism-based. Particulars: 72 h. The method in brief: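 BSF trypomastigotes (MITat 427, clone 221a) were seeded at 1 × 10^3 ml−1 in modified Iscove's medium with tetracycline-free FCS, across a range of compound concentrations. Plates ran 3 days at 37°C, then Alamar blue was added for 16 h. Fluorescence was read at ex 530/em 585 nm and IC50 determined.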

The nature of data set [2]: Therapeutic index, ratio of IC50 against human THP1 cells to IC50 against Trypanosoma brucei. The format is cell-based, THP-1. Particulars: read-out: Ratio IC50. The method in brief: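 Index was calculated as THP-1 IC50 divided by T. brucei BSF IC50. THP-1 IC50 came from 6-day Alamar blue assays, and parasite IC50 from 3-day Alamar blue assays, both at 37°C.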
Data set [3] has as its system Trypanosoma brucei.
The subject of data set [4] is Trypanosoma brucei. The source holds these as a separate data set.
The test system of a further data set is THP-1. Kind of data set: Cytotoxicity against human THP1 cells after 6 days by Alamar blue assay. The format is cell-based. Particulars: THP-1, 144 h. A digest of the protocol:
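THP-1 cells were grown in RPMI 1640 with 10% tetracycline-free FCS and 20 mM HEPES. They were seeded at 1 × 10^4 ml−1 across a range of compound concentrations and incubated 6 days at 37°C, 5% CO2.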
On the technique in general: Alamar Blue is a resazurin reagent that responds to reducing activity.

In data set [5] the test system is Trypanosoma brucei. Particulars: 100 uM.
Data set [6] has as its system Trypanosoma brucei. The experiment in a line: Antiparasitic activity against Trypanosoma brucei BSF overexpressing NTR gene after 3 days by Alamar blue assay. The format is functional, organism-based. Particulars: 72 h. The method in brief: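 Parasite lines were heterozygous NTR+/− (kept on 2 μg ml−1 puromycin) or TbNTR-overexpressing (kept on 2.5 μg ml−1 hygromycin plus 1 μg ml−1 phleomycin). Tetracycline at 1 μg ml−1 was added for induction where appropriate. Cells were seeded at 1 × 10^3 ml−1 and grown 3 days at 37°C, followed by Alamar blue for 16 h. Fluorescence IC50s were compared with control cells.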

`CC1CS(=O)(=O)CCN1/N=C/c1ccc([N+](=O)[O-])o1` (configuration not stated) [NIFURTIMOX]: the IC50 in the data set on Trypanosoma brucei [1] is 1.8 µM; with THP-1 it was 64.8 µM. Further, in data set [2], the selectivity ratio worked out at 36. The kcat/Km with Trypanosoma brucei [3] was 3.4 M⁻¹ s⁻¹. Also, the Km in the data set with Trypanosoma brucei [4] worked out at 53.1 µM. Moreover, the maximal velocity (Vmax) with Trypanosoma brucei [5] came to 423 nmol/min.
Regarding `O=[N+]([O-])c1ccc([C@@H]2CCN[P@@](=O)(N(CCCl)CCCl)O2)cc1`, the figures for the IC50 with Trypanosoma brucei [1] and in the data set on THP-1 were 1.8 µM and 64.8 µM, respectively. For the same compound, in data set [2], the selectivity ratio amounted to 36.
For `CC(C)(C(=O)N[C@@H]1CCN[P@](=O)(N(CCCl)CCCl)O1)c1ccccc1[N+](=O)[O-]` the same measures were 1.8 µM, 64.8 µM and 36.
For `CC(C)(C(=O)N[C@@H]1CCN[P@@](=O)(N(CCCl)CCCl)O1)c1ccccc1[N+](=O)[O-]` the same measures were 1.8 µM, 64.8 µM and 36.
For `NP(=O)(OCc1cccc([N+](=O)[O-])c1)N(CCCl)CCCl` (configuration not stated), in that order: 1.8 µM, 64.8 µM and 36.
Consider `CC(OP(N)(=O)N(CCCl)CCCl)c1ccc([N+](=O)[O-])cc1` (configuration not stated), for which the results for the IC50 in the data set with Trypanosoma brucei [1] and in the data set with THP-1 were 1.8 µM and 64.8 µM, respectively. For the same compound, in data set [2], the selectivity ratio is 36.
For `NP(=O)(OCc1ccccc1[N+](=O)[O-])N(CCCl)CCCl` (configuration not stated), in that order: 1.8 µM, 64.8 µM and 36.
For `O=[N+]([O-])c1ccc([C@@H]2CCO[P@](=O)(N(CCCl)CCCl)N2)cc1`, in that order: 1.8 µM, 64.8 µM and 36.
`NP(=O)(OCc1ccc([N+](=O)[O-])cc1)N(CCCl)CCCl` (configuration not stated): the IC50 in the data set with Trypanosoma brucei [1] came to 3.4 µM; in the data set with THP-1, 66 µM.
`Nc1nc(N)nc(Nc2ccc([As]3SCC(CO)S3)cc2)n1` (configuration not stated) [MELARSOPROL]: half-maximal inhibition in the data set on Trypanosoma brucei [6] (IC50) was put at 4 µM.
On to `O=[N+]([O-])c1ccc([C@@H]2CCN[P@](=O)(N(CCCl)CCCl)N2)cc1`, for which the IC50 turned out to be 1.8 µM with Trypanosoma brucei [1] and 64.8 µM in the data set with THP-1. In data set [2], the selectivity ratio was found to be 36.
With `NP(=O)(OCc1c(F)cc([N+](=O)[O-])cc1F)N(CCCl)CCCl` (configuration not stated), the 50% inhibitory concentration (IC50) with Trypanosoma brucei [1] was found to be 0.007 µM; with THP-1 it was 6.9 µM.
Take `Cc1cc(COP(N)(=O)N(CCCl)CCCl)ccc1[N+](=O)[O-]` (configuration not stated): the IC50 in the data set with Trypanosoma brucei [1] is 1.8 µM; in the data set with THP-1, 64.8 µM. Further, the selectivity ratio in data set [2] worked out at 36.
Take `COc1cc(COP(N)(=O)N(CCCl)CCCl)ccc1[N+](=O)[O-]` (configuration not stated): the results for the IC50 with Trypanosoma brucei [1] and in the data set on THP-1 were 1.8 µM and 64.8 µM, respectively. Moreover, the selectivity ratio in data set [2] was 36.
On to `NP(=O)(OCc1ccc([N+](=O)[O-])cc1C(F)(F)F)N(CCCl)CCCl` (configuration not stated), for which the results for the IC50 in the data set with Trypanosoma brucei [1] and with THP-1 were 0.149 µM and 19 µM, respectively.
For `NP(=O)(OCc1ccc([N+](=O)[O-])cc1Cl)N(CCCl)CCCl` (configuration not stated) the same measures were 0.008 µM and 10 µM.
With `O=[N+]([O-])c1ccc([C@@H]2CCO[P@@](=O)(N(CCCl)CCCl)N2)cc1`, the IC50 is 1.8 µM in the data set with Trypanosoma brucei [1] and 64.8 µM in the data set with THP-1. Also, the selectivity ratio in data set [2] turned out to be 36.
As to `NP(=O)(OCc1ccc([N+](=O)[O-])cc1F)N(CCCl)CCCl` (configuration not stated), the IC50 in the data set with Trypanosoma brucei [1] stood at 0.268 µM; in the data set with THP-1 it was 20.3 µM.
With `COc1cc([N+](=O)[O-])ccc1COP(N)(=O)N(CCCl)CCCl` (configuration not stated), the values for the IC50 in the data set on Trypanosoma brucei [1] and in the data set on THP-1 were 1.2 µM and 33.5 µM, respectively. For the same compound, the selectivity ratio in data set [2] worked out at 28.
`NP(=O)(OCc1ccc([N+](=O)[O-])c(F)c1)N(CCCl)CCCl` (configuration not stated): the IC50 in the data set on Trypanosoma brucei [1] came out at 3.2 µM; in the data set with THP-1, 17.6 µM. Also, the selectivity ratio in data set [2] turned out to be 6.
As for `O=[N+]([O-])c1ccc([C@@H]2CCN[P@](=O)(N(CCCl)CCCl)O2)cc1`, the half-inhibitory concentration (IC50) was found to be 1.8 µM in the data set with Trypanosoma brucei [1] and 64.8 µM in the data set on THP-1. In addition, in data set [2], the selectivity ratio was 36.
As for `O=[N+]([O-])c1ccc([C@@H]2CCN[P@@](=O)(N(CCCl)CCCl)N2)cc1`, the IC50 amounted to 1.8 µM in the data set on Trypanosoma brucei [1] and 64.8 µM in the data set on THP-1. Besides, the selectivity ratio in data set [2] turned out to be 36.
